Experimental data taken from ChEMBL document CHEMBL1132142, “Extension of the polyanionic cosalane pharmacophore as a strategy for increasing anti-HIV potency” (J Med Chem, 1999).

Legend:
CD4+ve Th [1] = assay: Compound was tested for binding of the gp120 (strain IIIb)to the CD4+ T-cell lines at 0.65 uM; format: functional
Method in brief: (§1)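 Recombinant gp120 (strain IIIB) binding to MT-4 (CD4+ T-cell) cells was measured at each listed concentration. Read-out was % positive cells and % inhibition, alongside an isotype mAb control.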

CD4+ve Th [2] = assay: Compound was tested for binding of the gp120 (strain IIIb)to the CD4+ T-cell lines at 16 uM; format: functional; method in brief: as §1
CD4+ve Th [3] = assay: Compound was tested for binding of the gp120 (strain IIIb)to the CD4+ T-cell lines at 3.2 uM; format: functional; method in brief: as §1
CD4+ve Th [4] = assay: Compound was tested for binding of the gp120 (strain IIIb)to the CD4+ T-cell lines at 81 uM; format: functional; method in brief: as §1
CEM-SS [5] = assay: The compound was evaluated for cytotoxicity in CEM-SS cells; format: functional, Homo sapiens
Method in brief: (§2)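 Uninfected cells (CEM-SS or MT-4, per line) were incubated with the drug in a microtiter XTT assay. Viability was expressed as percent of the uninfected drug-free control. CC50 is the concentration causing 50% cell death. Triplicates were run per plate on two sister plates, and the two plate values were averaged.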

CEM-SS [6] = assay: The compound was evaluated for inhibition of cytopathic effect of HIV-1 RF in CEM-SS cells; format: functional, cell-based, Homo sapiens; conditions: cem-ss
Method in brief: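 XTT-based microtiter cytoprotection assay measuring protection from HIV-1-induced cytopathic effect, read as percent of the uninfected drug-free control. EC50 is the concentration giving 50% protection in infected cultures. Results were confirmed by cell-free supernatant reverse transcriptase and p24 levels. Each plate was run in triplicate, and the EC50 values from two sister plates were averaged.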

MT4 [7] = assay: The compound was evaluated for cytotoxicity in MT-4 cells; format: functional, Homo sapiens; method in brief: as §2
MT4 [8] = assay: The compound was evaluated for inhibition of cytopathic effect of HIV-1 IIIB in MT-4 cells; format: functional, cell-based, Homo sapiens; conditions: mt4
MT4 [9] = assay: The compound was evaluated for inhibition of cytopathic effect of HIV-2ROD in MT-4 cells; format: functional, cell-based, Homo sapiens; conditions: mt4
MT4 [10] = assay: Compound was tested for binding of the mAb (NEA9305) to the V3 loo[p of gp120, expressed on HIV-1 infected MT-4 cells at 81 uM; format: functional, Homo sapiens
Method in brief: (§3)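 Binding of mAb NEA9305 to the gp120 V3 loop expressed on HIV-1-infected MT-4 cells was measured at each listed concentration. Results were given as % positive cells and % inhibition, with an isotype mAb control.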

MT4 [11] = assay: Compound was tested for binding of the mAb (NEA9305) to the V3 loo[p of gp120, expressed on HIV-1 infected MT-4 cells at 16 uM; format: functional, Homo sapiens; method in brief: as §3
MT4 [12] = assay: Compound was tested for binding of the mAb (NEA9305) to the V3 loo[p of gp120, expressed on HIV-1 infected MT-4 cells at 0.65 uM; format: functional, Homo sapiens; method in brief: as §3
MT4 [13] = assay: Compound was tested for binding of the mAb (NEA9305) to the V3 loo[p of gp120, expressed ion HIV-1 infected MT-4 cells at 3.2 uM; format: functional, Homo sapiens; method in brief: as §3

## CC(C)CCCC(C)[C@H]1CC[C@H]2[C@@H]3CCC4C[C@@H](CCC=C(c5cc(Cl)c(OCc6ccc(C(=O)[O-])cc6)c(C(=O)[O-])c5)c5cc(Cl)c(OCc6ccc(C(=O)[O-])cc6)c(C(=O)[O-])c5)CC[C@]4(C)[C@H]3CC[C@]12C.[Na+].[Na+].[Na+].[Na+] (some centres not stated)
CD4+ve Th [1]
  Positive cells: 76.2%
  inhibition at 0.65 µM: 22%
CD4+ve Th [2]
  Positive cells: 6.9%
  inhibition at 16 µM: 99%
CD4+ve Th [3]
  Positive cells: 19.9%
  inhibition at 3.2 µM: 82%
CD4+ve Th [4]
  Positive cells: 7.8%
  inhibition at 81 µM: 98%
CEM-SS [5]
  Cytotoxicity: 76 µM
CEM-SS [6]
  EC50: 800 nM
MT4 [7]
  Cytotoxicity: 95 µM
MT4 [8]
  EC50: 1400 nM
MT4 [9]
  EC50: 22000 nM
MT4 [10]
  Positive cells: 26.9%
MT4 [11]
  Positive cells: 33.6%
MT4 [12]
  Positive cells: 66.6%
MT4 [13]
  Positive cells: 60.9%
